Results reported in ChEMBL document CHEMBL4837207, “Discovery of pyrrolo[2,3-d]pyrimidine derivatives as potent Axl inhibitors: Design, synthesis and biological evaluation” (Eur J Med Chem, 2021).

Columns and labels:
[1] = target: Hepatocyte growth factor receptor (Homo sapiens, UniProt P08581); assay: Inhibition of c-met phosphorylation at Y1234/Y1235 residues in human MKN-45 cells by Western blot analysis; type: cell-based; conditions: dose 2.5-20 nM
Summary of the method: (§1)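 Cells in exponential growth (BaF3 engineered to stably express constitutively active human wild-type TEL-Axl; MKN-45) exposed to the indicated concentrations for 2 h, then lysed in 1× SDS sample buffer. Phosphorylated proteins detected by Western blot.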

[2] = Cmax in Sprague-Dawley rat at 3 mg/kg, po via gavage measured up to 24 hrs by LC-MS analysis; type: ADME, organism-based; design: route oral, dose 3 mg/kg, time <=24; conditions: in vivo
Summary of the method: (§2)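 Male Sprague-Dawley rats (n = 3) dosed once by oral gavage at 3 mg/kg as a solution in 5% DMSO/95% (0.5% CMC-Na). Blood sampled at 0.25, 0.5, 1, 2, 4, 6, 8 and 24 h, kept on wet ice, serum separated by centrifugation and stored at -20 °C. Serum levels measured by LC-MS/MS; parameters reported as means.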

[3] = Inhibition of ABL (unknown origin) by ELISA; design: species or system Homo sapiens
[4] = target: T1, Tyrosine-protein kinase receptor UFO (Mus musculus) (UniProt Q00993); assay: Inhibition of AXL phosphorylation in mouse BaF3 by Western blot analysis; conditions: dose 0.1-10 nM; summary of the method: as §1
T1 sequence (whole entry): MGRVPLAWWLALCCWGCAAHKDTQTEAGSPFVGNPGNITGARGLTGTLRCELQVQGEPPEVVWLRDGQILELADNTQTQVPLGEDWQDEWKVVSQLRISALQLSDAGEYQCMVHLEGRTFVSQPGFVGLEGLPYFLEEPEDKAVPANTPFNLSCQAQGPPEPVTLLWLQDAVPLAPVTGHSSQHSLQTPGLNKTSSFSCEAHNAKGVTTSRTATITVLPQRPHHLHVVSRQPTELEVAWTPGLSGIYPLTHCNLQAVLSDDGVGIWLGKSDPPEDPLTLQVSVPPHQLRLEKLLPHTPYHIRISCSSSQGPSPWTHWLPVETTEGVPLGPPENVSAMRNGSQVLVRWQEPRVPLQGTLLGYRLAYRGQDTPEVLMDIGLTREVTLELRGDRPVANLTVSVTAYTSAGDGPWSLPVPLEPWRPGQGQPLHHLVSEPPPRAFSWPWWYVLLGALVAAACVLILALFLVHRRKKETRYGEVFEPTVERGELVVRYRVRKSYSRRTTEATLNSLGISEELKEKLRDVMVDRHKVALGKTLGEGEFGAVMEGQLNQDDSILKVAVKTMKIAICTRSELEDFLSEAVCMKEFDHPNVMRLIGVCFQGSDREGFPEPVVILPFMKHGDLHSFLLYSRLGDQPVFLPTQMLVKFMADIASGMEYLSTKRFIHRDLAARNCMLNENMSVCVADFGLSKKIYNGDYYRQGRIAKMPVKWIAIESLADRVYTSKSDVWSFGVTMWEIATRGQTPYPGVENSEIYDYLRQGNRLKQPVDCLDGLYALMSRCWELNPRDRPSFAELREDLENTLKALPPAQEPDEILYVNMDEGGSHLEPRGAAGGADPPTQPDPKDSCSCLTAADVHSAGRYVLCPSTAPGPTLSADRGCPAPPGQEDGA

[5] = target: Platelet-derived growth factor receptor alpha (Homo sapiens, UniProt P16234); assay: Inhibition of PDGFRalpha (unknown origin) by ELISA
MKN-45 = assay: Antiproliferative activity against human MKN-45 cells incubated for 72 hrs; type: functional, cell-based; conditions: MKN-45, 72 h
Summary of the method: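 MKN-45 cells (MET-amplified gastric carcinoma) grown in the supplier-recommended medium and serum, seeded at low density and treated the next day across a concentration range for 72 h. Proliferation read by SRB or CCK-8. IC50 obtained from a four-parameter concentration-response fit; mean ± SD of two independent assays.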

[6] = target: T1, Tyrosine-protein kinase receptor UFO (Mus musculus); assay: Inhibition of AXL in mouse BaF3 cells assessed as reduction in AKT phosphorylation at S473 residue by Western blot analysis; type: cell-based; conditions: dose 0.1-10 nM; summary of the method: as §1
[7] = AUC (0 to infinity) in Sprague-Dawley rat at 3 mg/kg, po via gavage measured up to 24 hrs by LC-MS analysis; type: ADME, organism-based; design: route oral, dose 3 mg/kg, time <=24; conditions: in vivo; summary of the method: as §2
[8] = Toxicity in nude mouse xenografted with mouse BaF3 cells stably expressing human TEL-AXL assessed as body weight at 10 to 100 mg/kg, po administered once daily for 14 consecutive days; type: organism-based; conditions: in vivo, 336 h, dose 10-100 mg/kg, time 14 day
Summary of the method: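 BaF3/TEL-Axl cells implanted subcutaneously in nude mice and grown to 700–800 mm³; 1.5 mm³ tumor fragments then transplanted sc into the right flank. At 100–200 mm³, mice were randomized (n = 6 per treated group, 12 vehicle). Oral dosing once daily for 14 days at 10 or 50 mg/kg, with the higher dose raised to 100 mg/kg from day 8. Body weight tracked throughout treatment.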

BaF3 = assay: Antitumor activity against mouse BaF3 cells stably expressing human TEL-AXL xenografted in nude mouse assessed as tumor growth inhibition at 50 to 100 mg/kg, po administered once daily for 14 consecutive days relative to control; type: functional; conditions: dose 50-100 mg/kg; time 14 day
[9] = target: Vascular endothelial growth factor receptor 1 (Homo sapiens, UniProt P17948); assay: Inhibition of VEGFR1 (unknown origin) by ELISA
[10] = target: Mast/stem cell growth factor receptor Kit (Homo sapiens, UniProt P10721); assay: Inhibition of Kit(unknown origin) by ELISA
[11] = target: Vascular endothelial growth factor receptor 2 (Homo sapiens, UniProt P35968); assay: Inhibition of VEGFR2 (unknown origin) by ELISA
Sequence of Vascular endothelial growth factor receptor 2 (P35968 whole entry): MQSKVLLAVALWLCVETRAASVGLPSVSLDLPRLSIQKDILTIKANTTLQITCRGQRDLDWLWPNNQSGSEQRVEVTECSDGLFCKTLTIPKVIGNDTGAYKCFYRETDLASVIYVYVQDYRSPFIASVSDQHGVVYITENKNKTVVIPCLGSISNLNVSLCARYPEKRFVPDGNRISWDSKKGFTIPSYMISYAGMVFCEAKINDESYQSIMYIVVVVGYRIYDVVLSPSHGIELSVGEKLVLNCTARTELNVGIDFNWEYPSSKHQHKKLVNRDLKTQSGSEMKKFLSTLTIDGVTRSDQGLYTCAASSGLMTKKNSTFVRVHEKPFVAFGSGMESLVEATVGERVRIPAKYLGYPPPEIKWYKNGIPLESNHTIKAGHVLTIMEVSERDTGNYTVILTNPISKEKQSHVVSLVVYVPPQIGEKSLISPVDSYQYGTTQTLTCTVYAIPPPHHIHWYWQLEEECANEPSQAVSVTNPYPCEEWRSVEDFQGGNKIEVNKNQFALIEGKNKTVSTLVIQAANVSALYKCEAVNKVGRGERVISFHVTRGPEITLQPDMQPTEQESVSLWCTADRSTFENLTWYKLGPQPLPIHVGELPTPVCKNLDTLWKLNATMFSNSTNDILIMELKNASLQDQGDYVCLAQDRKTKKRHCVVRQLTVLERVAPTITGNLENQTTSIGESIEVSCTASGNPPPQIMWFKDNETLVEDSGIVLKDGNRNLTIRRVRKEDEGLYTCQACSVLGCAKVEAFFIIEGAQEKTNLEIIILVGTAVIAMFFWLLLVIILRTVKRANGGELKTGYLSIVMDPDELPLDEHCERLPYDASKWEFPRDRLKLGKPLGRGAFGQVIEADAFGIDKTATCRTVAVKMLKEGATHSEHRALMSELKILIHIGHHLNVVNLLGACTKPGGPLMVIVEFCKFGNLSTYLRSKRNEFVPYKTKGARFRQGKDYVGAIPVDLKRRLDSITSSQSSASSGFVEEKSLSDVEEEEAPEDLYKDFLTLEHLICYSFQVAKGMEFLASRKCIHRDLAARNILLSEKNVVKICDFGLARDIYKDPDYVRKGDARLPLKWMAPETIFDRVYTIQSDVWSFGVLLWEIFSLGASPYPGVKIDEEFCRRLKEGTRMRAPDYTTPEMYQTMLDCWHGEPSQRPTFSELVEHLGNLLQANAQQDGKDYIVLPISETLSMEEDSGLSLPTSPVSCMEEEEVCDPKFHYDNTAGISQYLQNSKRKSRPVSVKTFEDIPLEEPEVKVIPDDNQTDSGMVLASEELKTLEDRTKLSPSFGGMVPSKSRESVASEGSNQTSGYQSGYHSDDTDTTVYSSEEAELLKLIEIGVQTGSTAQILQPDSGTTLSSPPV

Sequence of Hepatocyte growth factor receptor (P08581 whole entry): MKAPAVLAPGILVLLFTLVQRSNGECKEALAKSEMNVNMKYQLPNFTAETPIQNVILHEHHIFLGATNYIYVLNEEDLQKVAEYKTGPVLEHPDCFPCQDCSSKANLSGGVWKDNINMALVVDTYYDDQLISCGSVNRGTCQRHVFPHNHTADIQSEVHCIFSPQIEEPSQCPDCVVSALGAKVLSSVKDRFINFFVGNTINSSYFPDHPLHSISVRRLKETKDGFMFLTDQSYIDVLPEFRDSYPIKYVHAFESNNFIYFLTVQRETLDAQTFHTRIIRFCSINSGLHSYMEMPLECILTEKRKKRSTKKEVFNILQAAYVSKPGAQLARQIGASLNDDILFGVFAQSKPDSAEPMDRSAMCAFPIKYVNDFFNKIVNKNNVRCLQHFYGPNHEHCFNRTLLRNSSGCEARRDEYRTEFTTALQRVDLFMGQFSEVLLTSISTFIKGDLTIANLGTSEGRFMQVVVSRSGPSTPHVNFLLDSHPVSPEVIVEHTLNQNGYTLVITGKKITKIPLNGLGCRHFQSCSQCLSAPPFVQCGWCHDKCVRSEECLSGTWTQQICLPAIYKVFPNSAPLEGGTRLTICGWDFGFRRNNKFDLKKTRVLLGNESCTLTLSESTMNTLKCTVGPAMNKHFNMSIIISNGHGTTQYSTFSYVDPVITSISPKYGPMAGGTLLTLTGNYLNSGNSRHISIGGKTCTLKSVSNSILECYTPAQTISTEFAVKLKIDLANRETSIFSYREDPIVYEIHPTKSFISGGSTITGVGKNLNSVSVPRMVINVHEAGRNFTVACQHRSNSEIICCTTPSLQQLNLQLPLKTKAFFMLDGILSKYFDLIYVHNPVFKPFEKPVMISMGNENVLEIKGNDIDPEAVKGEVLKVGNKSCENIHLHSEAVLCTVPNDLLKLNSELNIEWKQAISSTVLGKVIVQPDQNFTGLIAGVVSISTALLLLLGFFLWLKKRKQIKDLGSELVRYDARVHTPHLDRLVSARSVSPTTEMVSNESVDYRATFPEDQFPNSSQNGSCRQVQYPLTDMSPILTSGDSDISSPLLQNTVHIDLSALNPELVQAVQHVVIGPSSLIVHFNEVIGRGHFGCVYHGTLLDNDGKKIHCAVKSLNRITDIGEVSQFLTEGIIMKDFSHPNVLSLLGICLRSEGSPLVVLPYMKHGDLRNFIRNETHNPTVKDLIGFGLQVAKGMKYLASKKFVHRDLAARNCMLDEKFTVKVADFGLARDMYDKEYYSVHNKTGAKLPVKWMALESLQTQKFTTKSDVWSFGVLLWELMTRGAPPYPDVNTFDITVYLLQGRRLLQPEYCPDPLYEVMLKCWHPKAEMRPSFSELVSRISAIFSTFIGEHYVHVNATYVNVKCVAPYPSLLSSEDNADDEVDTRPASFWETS
Sequence of Mast/stem cell growth factor receptor Kit (P10721 whole entry): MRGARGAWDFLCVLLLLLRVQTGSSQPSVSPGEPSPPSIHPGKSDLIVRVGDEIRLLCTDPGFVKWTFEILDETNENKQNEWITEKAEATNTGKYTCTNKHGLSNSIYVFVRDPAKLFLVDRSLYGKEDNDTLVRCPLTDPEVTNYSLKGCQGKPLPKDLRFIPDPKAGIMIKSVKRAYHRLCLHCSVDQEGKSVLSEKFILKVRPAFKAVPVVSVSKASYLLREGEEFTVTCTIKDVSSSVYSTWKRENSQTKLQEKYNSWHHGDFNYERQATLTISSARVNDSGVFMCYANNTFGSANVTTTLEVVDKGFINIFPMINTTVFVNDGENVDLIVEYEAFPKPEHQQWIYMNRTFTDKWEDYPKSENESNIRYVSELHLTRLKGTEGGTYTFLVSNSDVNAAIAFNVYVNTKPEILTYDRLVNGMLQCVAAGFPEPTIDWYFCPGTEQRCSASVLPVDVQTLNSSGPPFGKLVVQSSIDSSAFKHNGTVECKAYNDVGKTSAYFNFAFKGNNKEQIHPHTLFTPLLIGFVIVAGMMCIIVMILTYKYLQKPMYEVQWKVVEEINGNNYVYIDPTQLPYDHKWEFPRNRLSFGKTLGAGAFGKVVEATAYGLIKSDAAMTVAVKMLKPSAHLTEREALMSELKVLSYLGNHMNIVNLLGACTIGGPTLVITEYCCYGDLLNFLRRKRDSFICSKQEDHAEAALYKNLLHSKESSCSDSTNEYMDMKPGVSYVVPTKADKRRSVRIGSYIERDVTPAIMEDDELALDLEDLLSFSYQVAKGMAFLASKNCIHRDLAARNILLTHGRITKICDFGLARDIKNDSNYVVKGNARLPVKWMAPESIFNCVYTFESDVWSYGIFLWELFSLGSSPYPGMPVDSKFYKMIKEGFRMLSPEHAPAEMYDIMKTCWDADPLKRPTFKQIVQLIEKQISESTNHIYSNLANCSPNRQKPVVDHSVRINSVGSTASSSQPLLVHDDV
Sequence of Platelet-derived growth factor receptor alpha (P16234 whole entry): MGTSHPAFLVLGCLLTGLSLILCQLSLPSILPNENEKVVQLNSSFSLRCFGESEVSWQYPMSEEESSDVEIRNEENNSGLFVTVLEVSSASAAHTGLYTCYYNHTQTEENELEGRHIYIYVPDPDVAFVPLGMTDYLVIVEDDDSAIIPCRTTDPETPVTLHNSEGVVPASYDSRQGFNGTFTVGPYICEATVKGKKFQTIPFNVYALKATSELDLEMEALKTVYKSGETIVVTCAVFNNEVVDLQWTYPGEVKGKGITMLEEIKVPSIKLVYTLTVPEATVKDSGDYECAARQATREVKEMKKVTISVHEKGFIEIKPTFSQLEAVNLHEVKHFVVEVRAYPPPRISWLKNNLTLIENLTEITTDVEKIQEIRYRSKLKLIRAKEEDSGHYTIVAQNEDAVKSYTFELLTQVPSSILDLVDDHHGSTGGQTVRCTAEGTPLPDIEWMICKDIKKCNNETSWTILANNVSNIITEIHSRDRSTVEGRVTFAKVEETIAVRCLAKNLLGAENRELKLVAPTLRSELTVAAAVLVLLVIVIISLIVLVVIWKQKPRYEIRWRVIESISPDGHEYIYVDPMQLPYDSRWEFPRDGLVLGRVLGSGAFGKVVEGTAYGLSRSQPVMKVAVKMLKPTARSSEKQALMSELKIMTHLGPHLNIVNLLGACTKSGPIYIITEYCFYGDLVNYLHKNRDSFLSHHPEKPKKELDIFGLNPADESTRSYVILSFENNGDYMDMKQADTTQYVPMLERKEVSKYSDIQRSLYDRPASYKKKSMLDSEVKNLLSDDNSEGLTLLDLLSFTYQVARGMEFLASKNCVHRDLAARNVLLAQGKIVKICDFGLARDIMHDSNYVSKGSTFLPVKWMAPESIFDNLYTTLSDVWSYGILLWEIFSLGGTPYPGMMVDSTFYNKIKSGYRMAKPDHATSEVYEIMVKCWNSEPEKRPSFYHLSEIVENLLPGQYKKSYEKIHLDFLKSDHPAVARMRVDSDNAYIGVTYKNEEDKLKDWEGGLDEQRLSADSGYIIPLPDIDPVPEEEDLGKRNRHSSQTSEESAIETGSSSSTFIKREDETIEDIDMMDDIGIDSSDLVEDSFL

CC(C)n1cc(C(=O)Nc2cc(F)c(-c3c[nH]c4ncnc(N)c34)cc2F)c(=O)c(-c2ccc(F)cc2)c1
inhibition [1]: Dose-Dependent Effect | Cmax [2]: 14100 ng/mL | IC50 [3]: > 1000 nM | inhibition [4]: Dose-Dependent Effect | IC50 [5]: > 1000 nM | IC50 (MKN-45): 13.2 nM | inhibition [6]: Dose-Dependent Effect | AUC(0-inf) [7]: 44300 ng·h/mL | Activity [8]: Non-Toxic | TGI (BaF3): 67.4% | IC50 [9]: > 1000 nM | IC50 [10]: > 1000 nM | IC50 [11]: > 1000 nM
